Test results: ChEMBL document CHEMBL1125185, “Nonpeptide angiotensin II receptor antagonists: the discovery of a series of N-(biphenylylmethyl)imidazoles as potent, orally active antihypertensives” (J Med Chem, 1991)
The source made the active and inactive calls. The rule behind the calls is not given here.

Experiments:
[1] = test system: Rattus norvegicus; experiment: Effective dose that lowers the blood pressure 30 mmHg after intravenous administration; assay type: functional
Method in brief: (§1)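 Renal artery-ligated conscious rats (4-6 per dose) received compound iv or po. ED30 is the dose lowering blood pressure by 30 mmHg. It was calculated by linear regression of mean maximal decreases, using at least three doses from the linear part of the dose-response curve.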

[2] = test system: Rattus norvegicus; experiment: Blood pressure lowering activity in renal hypertensive rats after peroral administration; assay type: functional
Method in brief: (§2)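 Conscious male Sprague-Dawley CD rats, six days after left renal artery ligation and with jugular and carotid cannulae, were dosed by oral gavage at 1-100 mg/kg (4-6 rats/dose). Mean arterial pressure was monitored for 3 h.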

[3] = test system: Rattus norvegicus; experiment: Blood pressure lowering activity in renal hypertensive rats after peroral administration; NA=not active indicates fail to cause drop in blood pressure even at 100 mg/Kg (in vivo); assay type: functional, organism-based; method in brief: as §2
[4] = test system: Rattus norvegicus; experiment: Blood pressure lowering activity in renal hypertensive rats after intravenous administration; NA=not active indicates fail to cause drop in blood pressure even at 100 mg/Kg (in vivo); assay type: functional, organism-based
Method in brief: (§3)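 Male Sprague-Dawley CD rats had the left renal artery ligated under hexobarbital (100 mg/kg ip). Six days later the jugular vein and carotid artery were cannulated under hexobarbital (90 mg/kg ip). Compound was given intravenously to the conscious hypertensive rats while mean arterial pressure was recorded.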

[5] = molecular target: T1, Angiotensin II receptor (Rattus norvegicus, UniProt P29089+P25095+P35351); experiment: Inhibition of radioligand [3H]angiotensin II binding to angiotensin II receptor of rat adrenal cortical membrane
T1 sequence (P29089 whole entry): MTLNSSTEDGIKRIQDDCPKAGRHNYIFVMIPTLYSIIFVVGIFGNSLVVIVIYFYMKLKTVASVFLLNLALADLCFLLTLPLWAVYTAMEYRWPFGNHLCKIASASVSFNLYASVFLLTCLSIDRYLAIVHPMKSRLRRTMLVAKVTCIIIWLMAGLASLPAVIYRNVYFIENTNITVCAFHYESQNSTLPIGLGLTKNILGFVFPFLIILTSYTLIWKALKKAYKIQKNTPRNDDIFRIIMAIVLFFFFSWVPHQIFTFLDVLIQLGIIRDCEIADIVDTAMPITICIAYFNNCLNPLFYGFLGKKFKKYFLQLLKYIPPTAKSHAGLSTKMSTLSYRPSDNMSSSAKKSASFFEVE
T1 sequence (P25095 whole entry): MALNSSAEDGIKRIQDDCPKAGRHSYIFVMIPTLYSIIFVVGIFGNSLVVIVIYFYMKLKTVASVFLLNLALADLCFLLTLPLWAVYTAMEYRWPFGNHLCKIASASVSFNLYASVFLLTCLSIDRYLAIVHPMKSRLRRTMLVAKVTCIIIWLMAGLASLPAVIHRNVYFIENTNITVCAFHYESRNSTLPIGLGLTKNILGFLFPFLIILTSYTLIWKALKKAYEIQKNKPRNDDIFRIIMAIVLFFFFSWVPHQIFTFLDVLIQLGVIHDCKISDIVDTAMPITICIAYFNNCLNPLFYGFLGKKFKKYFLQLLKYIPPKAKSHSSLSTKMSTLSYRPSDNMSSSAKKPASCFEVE
T1 sequence (P35351 whole entry): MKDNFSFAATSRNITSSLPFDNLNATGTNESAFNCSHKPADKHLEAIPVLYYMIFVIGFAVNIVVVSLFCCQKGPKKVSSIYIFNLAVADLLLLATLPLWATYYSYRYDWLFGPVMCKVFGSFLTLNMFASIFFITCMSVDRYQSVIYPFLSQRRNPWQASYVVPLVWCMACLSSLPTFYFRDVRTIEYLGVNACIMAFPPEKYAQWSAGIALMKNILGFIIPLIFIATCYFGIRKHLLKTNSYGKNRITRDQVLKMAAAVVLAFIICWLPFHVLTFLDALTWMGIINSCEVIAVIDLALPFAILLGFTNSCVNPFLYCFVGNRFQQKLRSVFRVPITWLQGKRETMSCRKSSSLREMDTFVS
Method in brief: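 Rat adrenal cortical microsomes came from male Sprague-Dawley CD rats (300-400 g) and were prepared at 4 °C in sucrose/EDTA/Tris pH 7.4. Samples were filtered and counted, in duplicate. Specific binding was defined with 1 µM unlabeled AII. IC50 was taken from the linear portion of the displacement curve.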

[6] = test system: Rattus norvegicus; experiment: Effective dose that lowers the blood pressure 30 mmHg after peroral administration; assay type: functional; conditions: po; method in brief: as §1
[7] = Ionization constant for the compound; assay type: physicochemical, Rattus norvegicus
[8] = test system: Rattus norvegicus; experiment: Blood pressure lowering activity in renal hypertensive rats after intravenous administration; assay type: functional; method in brief: as §3
[9] = test system: Rattus norvegicus; experiment: Blood pressure lowering activity in renal hypertensive rats after peroral administration; no drop in blood pressure or a statistically insignificant drop in blood pressure was observed (in vivo); assay type: functional; method in brief: as §2
[10] = test system: Rattus norvegicus; experiment: Blood pressure lowering activity in renal hypertensive rats after intravenous administration; no drop in blood pressure or a statistically insignificant drop in blood pressure was observed (in vivo); assay type: functional; method in brief: as §3
[11] = test system: Rattus norvegicus; experiment: Blood pressure lowering activity in renal hypertensive rats after peroral administration; Inactive indicates fail to cause significant drop in blood pressure even at 100 mg/kg (in vivo); assay type: functional, organism-based; design: dose 100 mg/kg; method in brief: as §2
[12] = test system: Rattus norvegicus; experiment: These values indicate drop in blood pressure activity in renal hypertensive rats after peroral administration; NA=not active indicates fail to cause drop in blood pressure even at 30 mg/Kg (in vivo); assay type: functional, organism-based
[13] = test system: Rattus norvegicus; experiment: Blood pressure lowering activity in renal hypertensive rats after peroral administration; Inactive indicates fail to cause significant drop in blood pressure even at 100 mg/kg; assay type: functional, organism-based; design: dose 100 mg/kg; method in brief: as §2

| Compound | ED30 [1] [mg/kg] | Activity [2] [mg/kg] | IC50 [5] [nM] | pKa [7] | other results |
| --- | --- | --- | --- | --- | --- |
| CCCCc1nc(Cl)c(CO)n1Cc1ccc(-c2cc(OC)ccc2-c2nn[nH]n2)cc1 | 6.03 | >10 |  |  |  |
| CCCCc1ncc(CO)n1Cc1ccc(-c2ccccc2-c2nn[nH]n2)cc1 |  |  |  |  | Activity [3]: inactive; Activity [4]: inactive |
| CCCCc1nc(Cl)c(CO)n1Cc1ccc(-c2ccc(OC)cc2-c2nn[nH]n2)cc1 | 1.75 | >10 | 580 |  |  |
| CCCCc1nc(Cl)c(CO)n1Cc1ccc(-c2ccccc2C(=O)O)cc1 |  |  |  | 5 | ED30 [6]: 11 mg/kg; Activity [8]: 3 mg/kg |
| CCCCc1nc(Cl)c(C=O)n1Cc1ccc(-c2ccccc2C(=O)O)cc1 |  |  |  |  | ED30 [6]: 1.7 mg/kg; Activity [8]: 10 mg/kg |
| CCCCc1nc(C(F)(F)F)c(CO)n1Cc1ccc(-c2ccccc2-c2nn[nH]n2)cc1 | 0.53 |  |  |  | Activity [9]: >3 mg/kg |
| CCCCc1nc(Cl)c(CO)n1Cc1ccc(-c2ccccc2C(=O)NO)cc1 |  | >30 | 4100 | 10.5 | Activity [10]: >3 mg/kg |
| CCCCc1nc(Cl)c(COC)n1Cc1ccc(-c2ccccc2C(=O)NNS(=O)(=O)C(F)(F)F)cc1 |  | >30 | 200 |  | Activity [10]: >3 mg/kg |
| CCCCc1nc(Cl)c(CO)n1Cc1ccc(-c2ccccc2C(=O)NOCc2ccccc2)cc1 |  |  | 4900 | 10.8 | Activity [11]: inactive; Activity [8]: 10 mg/kg |
| CCCCc1nc(Cl)c(C=O)n1Cc1ccc(-c2ccc(-c3nn[nH]n3)cc2)cc1 |  | >30 | > 10000 |  | Activity [10]: >3 mg/kg |
| CCCCc1nc(Cl)c(CO)n1Cc1ccc(-c2ccccc2C(=O)NS(=O)(=O)c2ccccc2)cc1 |  |  |  | 8.44 | Activity [12]: inactive; Activity [10]: >3 mg/kg |
| CCCCc1nc(Cl)c(CO)n1Cc1ccc(-c2ccccc2-c2nnn[nH]2)cc1 [LOSARTAN] | 0.8 |  |  | 6 | ED30 [6]: 0.59 mg/kg |
| CCCCc1nc(Cl)c(CO)n1Cc1ccc(-c2ccccc2C(=O)NOC)cc1 |  |  |  | 10.9 | Activity [8]: 10 mg/kg; Activity [13]: inactive |
| CCCCc1nc(Cl)c(C(=O)O)n1Cc1ccc(-c2ccccc2C(=O)O)cc1 | 0.47 | >10 | 92 |  |  |
| CCCCc1nc(Cl)c(CO)n1Cc1ccc(-c2cc(C#N)ccc2-c2nn[nH]n2)cc1 |  | >30 | 510 |  | Activity [10]: >3 mg/kg |
| CCCCc1nc(Cl)c(CNC(=O)c2cc3c(OCC(O)CNC(C)C)cccc3[nH]2)n1Cc1ccc(-c2ccccc2C(=O)O)cc1 (stereo not given) | 1 |  | 380 |  |  |
| CC/C=C/c1nc(Cl)c(CO)n1Cc1ccc(-c2ccccc2C(=O)O)cc1 | 1 |  |  |  | ED30 [6]: 3.6 mg/kg |
| CCCc1nc(C)c(CO)n1Cc1ccc(-c2ccccc2C(=O)O)cc1 | 1.3 | >30 | 1800 |  |  |
